Measured values from PMC12082725 (Journal of Enzyme Inhibition and Medicinal Chemistry, 2025).
Read-outs that look alike come from different tables or passages of the source.

Experiments:
[1] = target: SARS-CoV-2 NP-RNA interaction (Severe acute respiratory syndrome coronavirus 2, UniProt P0DTC9); test: biochemical; format: biochemical; details: for inhibition rate of the NP-RNA interaction: compound at 50 μM
SARS-CoV-2 NP = SARS-CoV-2 NP (Severe acute respiratory syndrome coronavirus 2, UniProt P0DTC9); test: BLI binding of compounds to full-length NP
Procedure, shortened: (§1)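 Target was recombinant E. coli-expressed SARS-CoV-2 NP, either CTD or full-length (1–419). Protein at 0.39 mg/ml was biotinylated for 30 min at RT, then loaded at 100 μg/ml onto streptavidin sensors for 20 min. After a 60 s baseline, increasing test compound concentrations gave 120 s association and 300 s dissociation. Run in PBS/0.01% Tween-20 at 30 °C; double-reference subtracted; KD from a global 1:1 Langmuir fit.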

SARS-CoV-2 NP CTD = SARS-CoV-2 NP CTD (Severe acute respiratory syndrome coronavirus 2, UniProt P0DTC9); test: BLI binding of compounds to NP CTD
Procedure, shortened: as §1

SARS-CoV-2 NP NTD = SARS-CoV-2 NP NTD (Severe acute respiratory syndrome coronavirus 2, UniProt P0DTC9); test: BLI binding of compounds to NP NTD; details: NP NTD (residues 44 to 174)
[2] = target: RNA-induced LLPS of the NP (Severe acute respiratory syndrome coronavirus 2, UniProt P0DTC9); format: biochemical, SARS-CoV-2
NP NTD = details: read-out: Kd, NP NTD; via bio-layer interferometry assay; ref [28]; cited from earlier work

COc1ccc(CC(C)NCC(O)c2ccc(O)c(NC=O)c2)cc1 (centres unmarked) [formoterol]
inhibitory effect on NP-RNA interaction (in words) ([1]; HTRF, 50 μM): neither compound affected

COc1ccc2cc([C@H](C)C(=O)O)ccc2c1 [naproxen]
inhibitory effect on NP-RNA interaction (in words) [1]: did not inhibit

O=C(O)c1cc(O)c2c(c1)[C@@H]([C@H]1c3cc(C(=O)O)cc(O)c3C(=O)c3c(O[C@@H]4O[C@H](CO)[C@@H](O)[C@H](O)[C@H]4O)cccc31)c1cccc(O[C@@H]3O[C@H](CO)[C@@H](O)[C@H](O)[C@H]3O)c1C2=O [sennoside B]
IC50 [1]: 1050 ± 230 nM | inhibition rate of the NP-RNA interaction ([1]; HTRF): exceeding 98% | Kd (SARS-CoV-2 NP): 765 ± 12 nM | Kd (SARS-CoV-2 NP CTD): 529 ± 16 nM | binding to NP NTD (SARS-CoV-2 NP NTD): neither sennoside A nor sennoside B bound | inhibition of RNA-induced LLPS of the NP [2]: significantly inhibited

CCOC(=O)c1c(CSc2ccccc2)n(C)c2cc(Br)c(O)c(CN(C)C)c12 [umifenovir]
inhibitory effect on NP-RNA interaction (in words) ([1]; HTRF, 50 μM): no inhibitory effect

CC(C)[N+]1(C)[C@@H]2CC[C@H]1C[C@@H](OC(=O)C(CO)c1ccccc1)C2 (some centres unmarked) [ipratropium bromide]
inhibitory effect on NP-RNA interaction (in words) ([1]; HTRF, 50 μM): neither compound affected

Cc1ccc(C(=O)Nc2ccc(S(=O)(=O)O)c3cc(S(=O)(=O)O)cc(S(=O)(=O)O)c23)cc1NC(=O)c1cccc(NC(=O)Nc2cccc(C(=O)Nc3cc(C(=O)Nc4ccc(S(=O)(=O)O)c5cc(S(=O)(=O)O)cc(S(=O)(=O)O)c45)ccc3C)c2)c1 [suramin]
Kd (NP NTD): 2740 nM

O=C(O)c1cc(O)c2c(c1)[C@H]([C@H]1c3cc(C(=O)O)cc(O)c3C(=O)c3c(O[C@@H]4O[C@H](CO)[C@@H](O)[C@H](O)[C@H]4O)cccc31)c1cccc(O[C@@H]3O[C@H](CO)[C@@H](O)[C@H](O)[C@H]3O)c1C2=O [sennoside A]
IC50 [1]: 3170 ± 390 nM | inhibition rate of the NP-RNA interaction ([1]; HTRF): exceeding 98% | Kd (SARS-CoV-2 NP): 962 ± 19 nM | Kd (SARS-CoV-2 NP CTD): 1820 ± 30 nM | binding to NP NTD (SARS-CoV-2 NP NTD): neither sennoside A nor sennoside B bound | inhibition of RNA-induced LLPS of the NP [2]: relatively weaker activity
